The values that follow come from ChEMBL document CHEMBL3808291, “Bifunctional Peptide-Based Opioid Agonist-Nociceptin Antagonist Ligands for Dual Treatment of Acute and Neuropathic Pain” (J Med Chem, 2016).

Each structure is given as a SMILES string. The source made the active and inactive calls. Numbered stars: 1 amine (or outer) side, 2 acyl side, 3 side chain; on linkers, the order of the positions; unused ones are H or OH. Square brackets hold non-standard residues; d marks the D form. Peptide text beside a SMILES is read from it. X1 = O=C1[C@@H](N[*:1])Cc2ccccc2CN1CCC(=O)[*:2]; Dmt = Cc1cc(O)cc(C)c1C[C@H](N)C(=O)O

For data set [1], the system named is Mus musculus. Kind of data set: Antihyperalgesic activity in albino Swiss CD1 IGS mouse model of streptozocin-induced type1 diabetic neuropathic pain assessed as increase in paw withdrawal latency at 0.005 nmol, it administered on day 10 after STZ injection measured at 180 mins post dose by […]. Type of data set: functional, organism-based. The method in brief: (§1)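 Male CD-1 mice (30–35 g). CCI: sciatic constriction injury, tested on days 7–16 after surgery. STZ diabetes: single ip streptozocin 200 mg/kg; mice with glucose >300 mg/dL included, tested on day 10. Drug in water for injection, given it (5 µL, L5–L6 lumbar puncture) to conscious mice. von Frey (cutoff 6 g) or cold plate (2 °C, 30 s cutoff, paw lift) at 30, 90, 180 min; 6–8 mice/group.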

Data set [2] relates to Mus musculus. Kind of data set: Antihyperalgesic activity in albino Swiss CD1 IGS mouse model of chronic constriction injury-induced neuropathic pain assessed as increase in paw withdrawal latency at 0.0005 nmol, it administered on day 7 to 16 after CCI surgery measured 180 mins post dose by cold plate test. It counts as functional, organism-based. In outline: as §1
The test system of data set [3] is Mus musculus. Kind of data set: Antinociceptive activity in C57BL6 mouse model of acute pain assessed as increase in withdrawal latency from radiant heat source at 31 to 61 nmol/kg, iv measured after 180 to 240 mins by tail flick assay relative to control. Type of data set: functional. In outline:
(§2)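 Male C57BL6 mice (20–25 g); compound or saline given iv into tail vein (po also tested). Radiant heat on ventral tail, latency to withdrawal/shaking recorded at baseline and 5, 15, 30, 60, 120 min (later points also reported); normalized as %MPE; 8–10 mice per group.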

Data set [4] deals with Mus musculus. Kind of data set: Antinociceptive activity in C57BL6 mouse model of acute pain assessed as increase in withdrawal latency from radiant heat source at 61 to 196 nmol/kg, po measured after 5 to 120 mins by tail flick assay relative to control. Type of data set: functional. The method in brief: as §2
(Thermal pain tests record how soon the animal reacts.)

For data set [5], the system named is Mus musculus. Kind of data set: Antiallodynic activity in albino Swiss CD1 IGS mouse model of chronic constriction injury-induced neuropathic pain assessed as increase in mechanical threshold for paw withdrawal at 0.0005 nmol, it administered on day 7 to 16 after CCI surgery measured 180 mins post dose by Von Frey test. It counts as functional, organism-based. The method in brief: as §1

Data set [6] is described as follows: Passive permeability of compound at 500 uM after 4 hrs by BBB-PAMPA. It counts as ADME. The note with it: read-out: permeability. In outline: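 BBB-PAMPA with porcine brain polar lipids; compound at 500 µM in donor compartment in system solution containing 20% 1-propanol; 4 h at room temperature in humidified box, 25 µm unstirred water layer. Quantified by RP-HPLC, identity by MALDI-TOF; effective permeability and % transport calculated.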

The test system of data set [7] is Rattus norvegicus. Description: Reduction in tidal volume in Sprague-Dawley rat at 6 nmol/kg, iv after 5 to 120 mins by plethysmography method. Type of data set: organism-based. The note with it: in vivo. The method in brief:
(§3)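 Male Sprague–Dawley rats (250–350 g) with implanted catheter and intraperitoneal temperature transmitter, dosed iv at T0; 0.9% NaCl as control; N = 6/group. Whole-body barometric plethysmography, ~60 s records at −30, −15, −5, 5–120 min.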

Data set [8] deals with Rattus norvegicus. Kind of data set: Induction of respiratory depression in Sprague-Dawley rat at 6 nmol/kg, iv after 5 to 120 mins by plethysmography method. It counts as organism-based. The note with it: in vivo. In outline: as §3
Data set [9] relates to Mus musculus. Description: Antiallodynic activity in albino Swiss CD1 IGS mouse model of streptozocin-induced type1 diabetic neuropathic pain assessed as increase in mechanical threshold for paw withdrawal at 0.005 nmol, it administered on day 10 after STZ injection measured at 180 mins post dose by Von Frey test. Type of data set: functional, organism-based. The method in brief:
as §1

For data set [10], the system named is Rattus norvegicus. Description: Reduction in expiratory time in Sprague-Dawley rat at 6 nmol/kg, iv after 5 to 120 mins by plethysmography method. Type of data set: organism-based. Conditions: in vivo. The method in brief: as §3
In data set [11] the test system is Mus musculus. Description: Neurotoxicity in intrathecally dosed albino Swiss CD1 IGS mouse assessed as motor impairment measured after 15 to 120 mins post dose by rotarod test. Conditions: in vivo, icv_or_intrathecal. Type of data set: toxicity, organism-based. The method in brief:
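Intrathecal dosing (water for injection, 5 µL) to male CD-1 mice. After three training sessions, mice placed on accelerating rod (2 to 40 rpm over 300 s cutoff); tested 15 and 120 min after injection.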
(Falling from the rotarod earlier than controls is read as motor impairment.)

Data set [12] deals with Mus musculus. Kind of data set: Antiallodynic activity in albino Swiss CD1 IGS mouse model of streptozocin-induced type1 diabetic neuropathic pain assessed as increase in mechanical threshold for paw withdrawal at 0.005 nmol, it administered on day 10 after STZ injection measured at 30 mins post dose by Von Frey test. It counts as functional, organism-based. The method in brief:
as §1

Take `CC[C@H](C)[C@H](NC(=O)[C@H](CCCNC(=N)N)NC(=O)[C@H](Cc1ccc(O)cc1)NC(=O)[C@H](Cc1ccc(O)cc1)NC(=O)[C@H](CCCNC(=N)N)NC(=O)CCN1Cc2ccccc2C[C@H](NC(=O)[C@@H](CCCNC(=N)N)NC(=O)[C@@H](N)Cc2c(C)cc(O)cc2C)C1=O)C(=O)N[C@@H](CCCCN)C(N)=O` (H-[Dmt][dR][X1]RYYRIK-NH2): the result in the data set on Mus musculus [1], in the data set with Mus musculus [2], with Mus musculus [5] and in the data set on Mus musculus [12] was Active. The MPE in the data set on Mus musculus [3] is 100%; in the data set on Mus musculus [4], under 5%. Moreover, in data set [6], the Papp at 4 h, 500 µM was found to be 1.1 nm/s. Besides, the Activity entry with Rattus norvegicus [7], in the data set with Rattus norvegicus [8], with Rattus norvegicus [10] and in the data set on Mus musculus [11] was “Non-toxic” throughout. For the same molecule, in the data set with Mus musculus [9], the outcome was inactive.
